The text below walks through data of ChEMBL document CHEMBL1140158, “Soluble 3',6-substituted indirubins with enhanced selectivity toward glycogen synthase kinase -3 alter circadian period” (J Med Chem, 2008).

Activity calls are given as the source filed them. The rule behind the calls is not given here. Bounds are passed on as bounds.

In series [1] the test system is Glycogen synthase kinase-3 (Sus scrofa). Briefly: Inhibition of pig GSK3alpha/beta.
Series [2] can be described thus: Solubility in water. In kind it is physicochemical. Summed up:
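Excess solid in double-distilled water was sonicated 5 min, then stirred overnight to equilibrium at 25 ± 0.1 °C and centrifuged. Supernatant absorbance was read at 515–518 nm and quantified against per-compound standard reference curves.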

In series [3] the test system is SH-SY5Y. Briefly: Cytotoxicity against human SH-SY5Y cells after 48 hrs by MTS reduction assay. In kind it is cell-based.
A short description of series [4]: Lipophilicity, log D of the compound. The series is classed as physicochemical. The note with it: octanol/water.
A short description of series [5]: Dissociation constant, pKa of the compound. The series is classed as physicochemical.
Series [6] can be described thus: Inhibition of human recombinant CDK5/p25 expressed in Escherichia coli.
Series [7] deals with T1, Glycogen synthase kinase-3 (Homo sapiens, UniProt P49840+P49841). Briefly: Inhibition of GSK3-mediated beta-catenin phosphorylation in human SH-SY5Y cells in presence of MG132 by ELISA. A general note: An ELISA detects its analyte on a solid surface through an enzyme-linked reagent.
T1 sequence (P49840 whole entry, looked up): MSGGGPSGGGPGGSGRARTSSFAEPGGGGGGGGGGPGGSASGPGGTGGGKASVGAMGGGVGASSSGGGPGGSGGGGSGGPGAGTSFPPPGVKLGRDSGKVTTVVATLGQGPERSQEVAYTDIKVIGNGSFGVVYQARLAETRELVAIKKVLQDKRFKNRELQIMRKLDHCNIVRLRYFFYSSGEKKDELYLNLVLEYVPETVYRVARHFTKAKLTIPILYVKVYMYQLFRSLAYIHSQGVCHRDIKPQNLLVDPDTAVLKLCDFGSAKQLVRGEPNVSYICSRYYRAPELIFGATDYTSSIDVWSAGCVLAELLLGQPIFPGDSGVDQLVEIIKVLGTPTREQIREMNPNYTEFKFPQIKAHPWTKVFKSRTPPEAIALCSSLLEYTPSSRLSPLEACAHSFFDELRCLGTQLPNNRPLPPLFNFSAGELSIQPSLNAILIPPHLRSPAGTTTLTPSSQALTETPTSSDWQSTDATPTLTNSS
T1 sequence (P49841 whole entry, looked up): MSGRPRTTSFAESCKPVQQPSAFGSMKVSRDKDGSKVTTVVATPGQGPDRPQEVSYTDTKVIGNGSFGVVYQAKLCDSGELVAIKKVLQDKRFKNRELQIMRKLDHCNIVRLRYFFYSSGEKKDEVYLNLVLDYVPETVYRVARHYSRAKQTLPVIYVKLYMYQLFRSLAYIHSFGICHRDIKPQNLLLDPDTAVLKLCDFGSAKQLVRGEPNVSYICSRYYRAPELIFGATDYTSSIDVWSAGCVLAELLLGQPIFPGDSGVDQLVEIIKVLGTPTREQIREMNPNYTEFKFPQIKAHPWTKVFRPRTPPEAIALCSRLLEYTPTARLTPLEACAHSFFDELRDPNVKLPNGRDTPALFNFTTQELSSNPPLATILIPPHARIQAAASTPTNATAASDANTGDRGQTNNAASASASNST
Series [8] concerns the target T1, Glycogen synthase kinase-3. Briefly: Inhibition of GSK3-mediated beta-catenin phosphorylation in human SH-SY5Y cells in presence of MG132 by Western blot analysis.
In series [9] the test system is Rat1. Briefly: Effect on circadian rhythm in Pper2::Fluc transfected Rat1 cells assessed as shortening of period length at 10 uM. As to conditions: Rattus norvegicus. In kind it is functional, cell-based. The gist of the method:
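Rat-1 fibroblasts stably carrying PPer2::Fluc, grown to confluence, synchronized with 0.1 μM dexamethasone (1 h in Experimental, 2 h in legend), then moved to phenol-red-free assay medium with 0.1 mM luciferin. Compounds at 10 μM added before dish sealing and left continuously; DMSO solvent control. Luminescence recorded 4–5 days or more; period derived by regression analysis.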

Usually IC50 stands for the concentration that inhibits the measured activity by half. One may read the solubility (thermodynamic) as solubility found after equilibrating the solid with the medium. One may read the logD as lipophilicity at a set pH, counting ionised and neutral species. Low values mean a more hydrophilic compound, high ones a more lipophilic compound. By pKa is commonly meant the pH at which an ionisable group is half protonated. A low value points to a group that gives up its proton readily. As for `CCN(CC)CCO/N=C1/C(=C2/C(=O)Nc3cc(Br)ccc32)Nc2ccccc21.Cl`, the half-inhibitory concentration (IC50) was 27 nM in [1]; over 100 µM in series [3] (Homo sapiens, SH-SY5Y, 48 h); 40 nM in series [6]. Further, the thermodynamic solubility in series [2] was determined as 192 µg/mL. The same molecule came in with a logD in [4] of 1.19. The molecule also returned a pKa in series [5] of 9.38.

On to `O=C1Nc2cc(Br)ccc2/C1=C1/Nc2ccccc2/C1=N\OCCBr`, for which the 50% inhibitory concentration (IC50) in [1] was 140 nM; in [3] (Homo sapiens, SH-SY5Y, 48 h), over 100 µM; in series [6] it was over 10000 nM.

In series [2], `Cl.Cl.O=C1Nc2cc(Br)ccc2/C1=C1/Nc2ccccc2/C1=N\OCCN1CCNCC1` came in with a solubility (thermodynamic) of 1610 µg/mL. Further, the values for the concentration for half-maximal inhibition (IC50) in [3] (sh-sy5y), in series [6] and in series [7] were 5.9 µM, 180 nM and 0.22 µM, respectively. In series [4], this molecule displayed a logD of -0.87. In series [5], this molecule yielded a pKa of 8.85.

Turning to `Cl.Cl.O=C1Nc2cc(Br)ccc2/C1=C1/Nc2ccccc2/C1=N\OCCN1CCN(CCO)CC1`, the solubility (thermodynamic) in [2] is 1140 µg/mL. In [4], this molecule registered a pH-dependent lipophilicity (logD) of 1.41. In series [5], this molecule yielded a pKa of 7.65.

In the case of `Cn1c(O)c(-c2[nH]c3ccccc3c2N=O)c2ccc(Br)cc21`, the result in series [8] was inactive.

Regarding `O=C1Nc2cc(Br)ccc2/C1=C1/Nc2ccccc2/C1=N\OCCN1CCCC1`, the IC50 in [1] came to 26 nM; in series [3] (sh-sy5y), 5.5 µM; in series [6], 130 nM.

Regarding `CN1CCN(CCO/N=C2/C(=C3/C(=O)Nc4cc(Br)ccc43)Nc3ccccc32)CC1.Cl.Cl`, the concentration for half-maximal inhibition (IC50) in [1] was 5 nM; in [3] (Homo sapiens, SH-SY5Y, 48 h), 5.4 µM; in series [6] it was 300 nM. The same molecule returned a solubility (thermodynamic) in series [2] of 1500 µg/mL. Also, the log distribution coefficient (logD) in series [4] was determined as 1.74. The molecule also came in with a pKa in series [5] of 7.65.

Consider `CN(C)CCO/N=C1/C(=C2/C(=O)Nc3cc(Br)ccc32)Nc2ccccc21.Cl`, for which the thermodynamic solubility in series [2] is 141 µg/mL. The molecule further displayed a log distribution coefficient (logD) in [4] of 1.69. Also, the pKa in series [5] amounted to 8.59.

With `Cl.Cl.O=C1Nc2cc(Br)ccc2/C1=C1/Nc2ccccc2/C1=N\OCCN1CCN(CCOCCO)CC1`, the IC50 in [1] was 33 nM; in [3] (Homo sapiens, SH-SY5Y, 48 h), 97.6 µM; in [6], 330 nM. Also, the thermodynamic solubility in series [2] was 4250 µg/mL. The same molecule displayed a logD in series [4] of 1.46. The same molecule registered a pKa in [5] of 7.58.

For the molecule `Cl.O=C1Nc2cc(Br)ccc2/C1=C1/Nc2ccccc2/C1=N\OCCN(CCO)CCO`, the IC50 in [7] turned out to be 0.32 µM.

Regarding `CCN(CC)CCO/N=C1/C(=C2/C(=O)Nc3cc(Br)ccc32)Nc2ccccc21`, the values for the IC50 in [1], in [3] (sh-sy5y) and in [6] were 35 nM, 78 µM and 20 nM, respectively.

Take `CN(CCO/N=C1/C(=C2/C(=O)Nc3cc(Br)ccc32)Nc2ccccc21)CC(O)CO` (stereo unspecified): the IC50 stood at 67 nM in [1]; 5.8 µM in [3] (Homo sapiens, SH-SY5Y, 48 h); 240 nM in [6].

With `O=C1Nc2cc(Br)ccc2/C1=C1/Nc2ccccc2/C1=N\OCCO`, the IC50 was over 100 µM in series [3] (Homo sapiens, SH-SY5Y, 48 h) and over 10000 nM in series [6].

With `O=C1Nc2cc(Br)ccc2/C1=C1/Nc2ccccc2/C1=N\OCCN1CCN(CCO)CC1`, the IC50 in series [7] was 0.7 µM.

Molecule `O=C1Nc2cc(Br)ccc2/C1=C1/Nc2ccccc2/C1=N\OCCN(CCO)CCO` had an IC50 in series [3] (Homo sapiens, SH-SY5Y, 48 h) of 6.6 µM.

On to `O=C1Nc2cc(Br)ccc2/C1=C1/Nc2ccccc2/C1=N\OCCN1CCN(CCOCCO)CC1` [listing 1 of 2 here], for which, in [9], the result was Active.

`CN1CCN(CCO/N=C2/C(=C3/C(=O)Nc4cc(Br)ccc43)Nc3ccccc32)CC1`: the IC50 in [1] came to 7 nM; in series [6], 400 nM.

`O=C1Nc2cc(Br)ccc2/C1=C1/Nc2ccccc2/C1=N\OCCN1CCN(CCOCCO)CC1` [listing 2 of 2 here]: the figures for the concentration for half-maximal inhibition (IC50) in [1], in [6] and in [7] were 14 nM, 310 nM and 2.9 µM, respectively.

On to `COCCN1CCN(CCO/N=C2/C(=C3/C(=O)Nc4cc(Br)ccc43)Nc3ccccc32)CC1.Cl.Cl`, for which the IC50 is 20 nM in series [1]; over 100 µM in series [3] (Homo sapiens, SH-SY5Y, 48 h); 400 nM in series [6]. The thermodynamic solubility in series [2] was 570 µg/mL. This molecule also yielded a pH-dependent lipophilicity (logD) in [4] of 1.9. Also, the pKa in series [5] is 7.47.

In the case of `O=C1Nc2cc(Br)ccc2/C1=C1/Nc2ccccc2/C1=N\OCCN1CCNCC1`, the IC50 in series [3] (sh-sy5y) is 13.2 µM; in [7], 0.15 µM.

With `O=C1Nc2cc(Br)ccc2/C1=C1/Nc2ccccc2/C1=N\OCC(O)CO` (stereo unspecified), the IC50 in series [1] was 34 nM; in [3] (Homo sapiens, SH-SY5Y, 48 h), 0.94 µM; in [6], 25 nM.

As for `CCN(CC)C(=O)O/N=C1/C(=C2/C(=O)Nc3cc(Br)ccc32)Nc2ccccc21`, the IC50 in series [1] was 30 nM; in series [3] (Homo sapiens, SH-SY5Y, 48 h), over 100 µM; in series [6], 10000 nM.

Regarding `Cl.O=C1Nc2cc(Br)ccc2/C1=C1/Nc2ccccc2/C1=N\OCCN1CCCC1`, the concentration for half-maximal inhibition (IC50) was 54 nM in [1]; 4.2 µM in series [3] (Homo sapiens, SH-SY5Y, 48 h); 100 nM in [6]. The thermodynamic solubility in series [2] stood at 195 µg/mL. In [4], this molecule registered a logD of 1.16. In series [5], this molecule returned a pKa of 9.18.

On to `COCCN1CCN(CCO/N=C2/C(=C3/C(=O)Nc4cc(Br)ccc43)Nc3ccccc32)CC1`, for which the IC50 came out at 11 nM in series [1] and 500 nM in [6].
